Consider 15 compounds from ChEMBL document CHEMBL1143259, “Synthesis and antiplasmodial activity of new 4-aryl-2-trichloromethylquinazolines” (Bioorg Med Chem Lett, 2008).

Bounds are passed on as bounds.

The nature of data set [1]: Selectivity index, ratio of IC50 for human HepG2 cells to IC50 for Plasmodium falciparum W2. The format is functional. In a few lines: (§1)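 SI = human-cell IC50 divided by P. falciparum W2 IC50. Each IC50 is the mean of three independent experiments.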
Data set [2] concerns Plasmodium falciparum. Nature of the data set: Antiplasmodial activity against chloroquinone-resistant Plasmodium falciparum W2. The format is functional, organism-based.
In the next data set the test system is HepG2. Nature of the data set: Cytotoxicity against human HepG2 cells by MTT assay. The format is cell-based. The method, boiled down:
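HepG2 cells were seeded at 5 × 10³ cells/well in RPMI and pre-incubated for 24 h. Compound was added at various concentrations and incubated for 72 h. MTT (5 mg/mL in PBS) was then added in serum-free medium for 2 h at 37 °C in 6% CO₂. Formazan was dissolved in DMSO and A570 read against a 630 nm reference. Viability was expressed as % of untreated control, and the 50% cytotoxic concentration taken from the dose–response curve. Values are the mean of three independent experiments.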
For orientation: Tetrazolium assays rely on reduction of a dye to a coloured formazan, in cell work by metabolically active cells.

The nature of data set [3]: (§2) Cytotoxicity against human THP1 cells by MTT assay. The format is cell-based, THP-1. The note with it: human, THP-1 cells; read-out: LC50 (the source's name). In a few lines: (§3)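 Cells seeded at 5 × 10³/well in RPMI and pre-incubated 24 h, then exposed to a range of compound concentrations for 72 h. MTT was added in serum-free medium for 2 h at 37 °C, and the formazan was dissolved in DMSO. Absorbance was read at 570 nm against a 630 nm reference. Viability was taken as % of untreated control, and IC50 came from the dose–response curve (mean of three independent experiments).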

The next data set has as its system THP-1. The data set is described as §2. The format is cell-based. The note with it: Homo sapiens, THP-1. In a few lines:
as §3

The nature of data set [4]: Selectivity index, ratio of IC50 for human THP1 cells to IC50 for Plasmodium falciparum W2. It counts as functional, THP-1. The method, boiled down:
as §1

In data set [5] the test system is Plasmodium falciparum. Nature of the data set: Antiplasmodial activity against chloroquinone-sensitive Plasmodium falciparum 3D7. It counts as functional, organism-based.

Regarding `FC(F)(F)c1cccc(-c2nc(C(Cl)(Cl)Cl)nc3ccccc23)c1`, the “Ratio IC50” value in data set [1] is reported as more than 3.1; in data set [4], 1.9. For the same compound, the IC50 (as a rule, the midpoint of a concentration-inhibition curve) is 40.4 µM with Plasmodium falciparum [2], more than 125 µM with HepG2, 78.6 µM in the data set with THP-1 and 36.6 µM with Plasmodium falciparum [5]. Also, in data set [3], the CC50 was more than 500 µM.
On to `Fc1ccc(-c2nc(C(Cl)(Cl)Cl)nc3ccccc23)cc1`, for which the “Ratio IC50” value is listed as more than 50 in data set [1] and 50 in data set [4]. The IC50 was 2.5 µM with Plasmodium falciparum [2], more than 125 µM in the data set with HepG2, 125 µM with THP-1 and 3 µM in the data set with Plasmodium falciparum [5]. Besides, the CC50 in data set [3] is 500 µM.
In the case of `Cc1ccc(-c2nc(C(Cl)(Cl)Cl)nc3ccccc23)s1`, the “Ratio IC50” value in data set [1] came to 2.9; in data set [4], 5.7. Besides, the IC50 came to 8.7 µM in the data set on Plasmodium falciparum [2], 25 µM in the data set on HepG2, 50 µM in the data set on THP-1 and 24 µM with Plasmodium falciparum [5]. Also, the CC50 in data set [3] amounted to 125 µM.
The compound `CCN(CC)CCCC(C)Nc1ccnc2cc(Cl)ccc12` (centres undefined) [CHLOROQUINE] came in with an IC50 in the data set with HepG2 of 30 µM.
Take `ClC(Cl)(Cl)c1nc(-c2ccc3ccccc3c2)c2ccccc2n1`: the “Ratio IC50” value in data set [1] is on record as more than 15.4; in data set [4], more than 61.7. Moreover, the IC50 was 8.1 µM with Plasmodium falciparum [2], more than 125 µM in the data set on HepG2, more than 500 µM in the data set on THP-1 and 23.3 µM with Plasmodium falciparum [5]. In data set [3], the CC50 was more than 500 µM.
For the compound `C/N=C(\NC)c1nc(-c2ccccc2)c2ccccc2n1.Cl`, the Ratio IC50 in data set [1] is less than 1.25; in data set [4], 5. Moreover, the IC50 in the data set with Plasmodium falciparum [2] is more than 100 µM; with HepG2, more than 125 µM; in the data set on THP-1 it was more than 500 µM; with Plasmodium falciparum [5], more than 100 µM. Further, in data set [3], the CC50 is more than 500 µM.
With `COc1ccc(-c2nc(C(Cl)(Cl)Cl)nc3ccccc23)cc1`, the “Ratio IC50” value was 11.5 in data set [1] and 22.9 in data set [4]. Also, the IC50 with Plasmodium falciparum [2] stood at 10.9 µM; in the data set with HepG2, 125 µM; in the data set with THP-1, 250 µM; in the data set with Plasmodium falciparum [5], 25 µM. In addition, the CC50 in data set [3] was more than 250 µM.
In the case of `COc1cc(-c2nc(C(Cl)(Cl)Cl)nc3ccccc23)cc(OC)c1OC`, the “Ratio IC50” value in data set [1] is more than 4.3; in data set [4] it was more than 8.7. Besides, the IC50 with Plasmodium falciparum [2] was 28.9 µM; with HepG2, more than 125 µM; in the data set on THP-1 it was more than 250 µM; with Plasmodium falciparum [5], 23.3 µM. In data set [3], the CC50 is more than 250 µM.
Take `ClC(Cl)(Cl)c1nc(-c2ccco2)c2ccccc2n1`: the figures for the “Ratio IC50” value in data set [1] and in data set [4] were more than 6.2 and 3.1, respectively. Also, the IC50 with Plasmodium falciparum [2] is 20.2 µM; in the data set with HepG2 it was more than 125 µM; in the data set on THP-1, 61.6 µM; with Plasmodium falciparum [5], 30 µM. The CC50 in data set [3] is more than 500 µM.
As to `Clc1nc(C(Cl)(Cl)Cl)nc2ccccc12`, the figures for the “Ratio IC50” value in data set [1] and in data set [4] were more than 2.3 and more than 9.2, respectively. Besides, the IC50 in the data set with Plasmodium falciparum [2] is 54.5 µM; with HepG2 it was more than 125 µM; with THP-1, more than 500 µM; with Plasmodium falciparum [5] it was 73.2 µM. For the same compound, the CC50 in data set [3] is more than 500 µM.
Consider `Clc1ccc(-c2nc(C(Cl)(Cl)Cl)nc3ccccc23)cc1`, for which the “Ratio IC50” value in data set [1] is given as more than 26.6; in data set [4], 15.6. In addition, the 50% inhibitory concentration (IC50) in the data set on Plasmodium falciparum [2] was 4.7 µM; with HepG2 it was more than 125 µM; in the data set with THP-1, 73.2 µM; in the data set on Plasmodium falciparum [5] it was 2.2 µM. Besides, in data set [3], the CC50 was more than 500 µM.
For the compound `COc1cccc2c1C(=O)c1c(O)c3c(c(O)c1C2=O)C[C@@](O)(C(=O)CO)C[C@@H]3O[C@H]1C[C@H](N)[C@H](O)[C@H](C)O1` [DOXORUBICIN], the values for the IC50 in the data set with HepG2 and with THP-1 were 0.2 µM and 0.05 µM, respectively. Besides, the CC50 in data set [3] worked out at 2.5 µM.
In the case of `C[C@H]1c2cccc(O)c2C(=O)C2=C(O)[C@]3(O)C(=O)C(C(N)=O)=C(O)[C@@H](N(C)C)[C@@H]3[C@@H](O)[C@@H]21` [DOXYCYCLINE], in the data set with Plasmodium falciparum [2], 9 µM corresponded to half-maximal inhibition (IC50).
Take `ClC(Cl)(Cl)c1nc(-c2ccccc2)c2ccccc2n1`: the “Ratio IC50” value is given as more than 15.6 in data set [1] and 15.6 in data set [4]. Also, the IC50 in the data set with Plasmodium falciparum [2] is 8 µM; in the data set on HepG2 it was more than 125 µM; with THP-1, 125 µM; in the data set with Plasmodium falciparum [5], 20.4 µM. In data set [3], the CC50 is more than 500 µM.
As for `Cc1nc(-c2ccccc2)c2ccccc2n1`, the “Ratio IC50” value in data set [1] is recorded as more than 2; in data set [4] it was 2. Besides, the IC50 in the data set on Plasmodium falciparum [2] was 62.4 µM; in the data set with HepG2, more than 125 µM; in the data set on THP-1, 125 µM; in the data set with Plasmodium falciparum [5] it was more than 125 µM. For the same compound, in data set [3], the CC50 is more than 500 µM.
